Measured values: the EternaBench riboswitch data

Test system: MS2 coat protein
Experiment: apparent Kd, MS2 coat protein; higher = weaker binding; RNA-MaP array; FMN 200 µM where present
Outline: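 Binding was read on Illumina sequencing-chip clusters where stalled E. coli RNA polymerase had transcribed each design. A titration of SNAP-549-labelled MS2 coat protein began at 0.7 or 1.5 nM and doubled to 3 µM, once without ligand and once with constant ligand, in 100 mM Tris-HCl pH 7.5, 80 mM KCl, 4 mM MgCl2, BSA, DTT, yeast tRNA and Tween-20. The apparent Kd is the median of filtered per-cluster binding-curve fits, based on green signal normalised to red-channel RNA signal and control-cluster median Fmax.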

[1] = designed as: OFF switch for flavin mononucleotide, no ligand
[2] = ligand present: flavin mononucleotide, designed as: OFF switch for flavin mononucleotide
[3] = designed as: ON switch for flavin mononucleotide, no ligand
[4] = ligand present: flavin mononucleotide, designed as: ON switch for flavin mononucleotide

Sequence	apparent Kd [1] [nM]	apparent Kd [2] [nM]	apparent Kd [3] [nM]	apparent Kd [4] [nM]
GGAAAACAUGAGGAUCACCCAUGUGAGGAUAUCGAUGUCCAAAAACCAGUGCGGGACUCGAGAAGGCACUUGGA	49.1	26.3		
GGAAAACAUGAGGAUCACCCAUGUGAGGAUAUCGAUGUCCAACCACCCGUGCGGGACUCGAGAAGGCACUUGGA	53.4	146		
GGAAAACAUGAGGAUCACCCAUGUGAGGAUAUCGAUGUCCAAGAAAAAGUGCGGGACUCGAGAAGGCACUUGGA	58.9	36.8		
GGAAAGAUGUUAGGAUAUGGCUUCCCGGUGAAGCCAGAAGGAACAUGAGGAUCACCCAUGUAAAGCGAGUGGCUCUUCUCUGGA	18.6	65.9		
GGAAAGUCAGGAUAUGGAUAAUAAAUACAAAUAGAAACAAACCAGAAGGGACAUGAGGAUCACCCAUGUAAACA	24.1	23.1		
GGAAAGUGAGGAUAUGGUAAUUUAAUUAUUAAUUAAUUAAUCCAGAAGGCACAUGAGGAUCACCCAUGUAAAUG	35.9	61.5		
GGAAAUCAUGUAGGAUAUGCAUGGCGAAGCUACGCAGAAGGACAUGAGGAUCACCCAUGUGCUAGCUACCGAGUUCGGUGGCAA	90.8	211		
GGAAAUCAUGUAGGAUAUGCAUGGCGAAGCUACGCAGAAGGACAUGAGGAUCACCCAUGUUAUAGCGUCCGAGAAGGGAUGCAA	40	218		
GGAAAUCGUGUAGGAUAUGCAUGGCGAAGCUACGCAGAAGGACAUGAGGAUCACCCAUGUUAUAGCGUCCGAGAAAGGAUGCAA	11	67.4		
GGAAGACAAAGUCUUCCAUAACGAACAUGAGGAUCACCCAUGUAGGAUAUGCUACUCAAAGAGUAGCAGAAGGACAUGUGUCUU	28.1	129		
GGACAUGUCGUUUACAUGAGGAUCACCCAUGUCGAUGGACAUGAGGAUAUCGAUCCGAAUCGGAUCGAGAAGGCAUGCAUGUCC			41.8	18.6
GGACAUUUACAGAAGGGCAAAUUUUAUAGUGAAUAUUUAGUUCUGAUUUGCAGGAUAUGUGGAACAUGAGGAUCACCCAUGUCC			13.8	6.71
GGACCGAGUGUGAGGAUAUGCUGGUCCUUGGAUCAGCAGAAGGCACAUGAGGAUCACCCAUGUGGUGUCGGUCC	573	203		
GGACCGUGAAGAGUUGGCGGUCGGCAGGAUAUGACAUGAGGAUCACCCAUGUGAACUCCAUUGGGUCAGAAGGGCCACGACACA	37.5	108		
GGACGGUUCGUCAGGAUAUGCUCUACCUCGGUAGAGCAGAAGGGACAUGAGGAUCACCCAUGUGAGAACUGUUC	18.4	17.3		
GGACGGUUUGUCAGGAUAUGCUCUACCUCGGUAGAGCAGAAGGGACAUGAGGAUCACCCAUGUGAAAACUGUUC	22.8	25.2		
GGACGUAAAGAGAAGGGCUACUGGUUGAAACCUGCGGCCUCUGGAACAUGAGGAUCACCCAUGUAGCAGGAUAUCUUUGCACCA	157	26.7		
GGACGUCACAUCUACAUGAGGAUCACCCAUGUCGAAAGACAUGAGGAUAUGCAUCCUAAUUGGAUGCAGAAGGCAUGGACGUCC			667	69.7
GGACGUCACAUGAACAUGAGGAUCACCCAUGUAAAUUCUCAUGAGGAUAUGGAUCCUAAUUGGAUCCAGAAGGCGUGGACGUCC			1030	415
GGACGUCACUCAAACAAUUAAACAUGAGGAUCACCCAUGUCACAGGAUAUGGAUCCUAAUUGGAUCCAGAAGGGUGAGACGUCC			251	222
GGACGUCGCAUUAACAUGAGGAUCACCCAUGUCAAAGGACAUGAGGAUAUGGAUCCUAAUUGGAUCCAGAAGGCAUGGACGUCC			485	35.8

Sequence	apparent Kd [1] [nM]	apparent Kd [2] [nM]	apparent Kd [3] [nM]	apparent Kd [4] [nM]
GGACGUCUCAUUAACAUGAGGAUCACCCAUGUCAAAAGACAUGAGGAUAUGGAACCUAAUUGGUUCCAGAAGGCAUGGACGUCC			802	62.6
GGACGUCUCAUUAACAUGAGGAUCACCCAUGUCAAAAGACAUGAGGAUAUGGUUCCUAAUUGGAACCAGAAGGCAUGGACGUCC			853	67.8
GGAGAGGACAGAGGAUAUACGUGCUAGAGAUACUAGCAAAAUUUCCUCACAUGAGGAUCACCCAUGUAGAAGGCUGUCCUAUCG	16.6	309		
GGAGAUACAUGAGGAUCACCCAUGUAGGAUAUCGGGCCCAUAUAUGGCGAAAGCCAUAUAUGGGCCGAGAAGGGCGUACACACC	7.63	7.45		
GGAGCACACAUUAACAUGAGGAUCACCCAUGUCAAAAGACAUGAGGAUAUGGAUCCGAAAAGGAUCCAGAAGGCAUGGAGCUCC			169	10.5
GGAGCAUAUCAAUACAUGAGGAUCACCCAUGUCGAAUGAUAUGAGGAUAUGCAUCGGAAAACGAUGUAGAAGGCAUAGUGCUCC			9.14	5.58
GGAGCCGGUACUGAGGAUAUUCAUAUUAAAACAUGAGGAUCACCCAUGUAGGCCAGAAGGCCUUGGGAGAAGGCAGGCCAGCUCG			378	31.4
GGAGCUCACAUUAACAUGAGGAUCACCCAUGUCUCUAGACAUGAGGAUAUGGAUCCUAAUUGGAUCCAGAAGGCAUGGAGCUCC			1450	118
GGAUAGGACAGAGGAUAUACGGAUAGGAUCUACUAUCUUUCUCAAAUAACAUGAGGAUCACCCAUGUAGAAGGCUGUCCUAUCG	21.5	122		
GGAUAGGACAGAGGAUAUACGUGCUAGAGAUAAUAGCAAAAUUUCCUCACAUGAGGAUCACCCAUGUAGAAGGCUGUCCUAUCG	19.5	250		
GGAUAGGACAGAGGAUAUACGUGCUAGAGAUACUAGCAAAACUUCCUCACAUGAGGAUCACCCAUGUAGAAGGCUGUCCUAUCG	16.7	564		
GGAUAGGACAGAGGAUAUACGUGCUAGAGAUACUAGCAAAAUUUCCUCACAUGAGGAUCACCCAUGUAGAAGGCUGGCCUAUCG	14.1	379		
GGAUAGGACAGAGGAUAUACGUGCUAGAGAUACUAGCAAAAUUUCCUCACAUGAGGAUCACCCAUGUAGAAGGCUUUCCUAUCG	6.3	37		
GGAUAGGACAGAGGAUAUACGUGCUAGAGAUACUAGGAAAAUUUCCUCACAUGAGGAUCACCCAUGUAGAAGGCUGUCCUAUCG	305	51.7		
GGAUAGGACAGAGGAUAUACGUGCUAGAGGUACUAGCAAAAUUUCCUCACAUGAGGAUCACCCAUGUAGAAGGCUGUCCUAUCG	17	461		
GGAUAGUGUCGUUAUCCGUAGCGAACAUGAGGAUCACCCAUGUAGGAUAUGUUACUAAACUAGUAACAGAAGGGCGUGAGUCUU	94.2	108		
GGAUAGUGUCGUUAUCCGUAGCGAACAUGAGGAUCACCCAUGUAGGAUAUGUUAUUAAACUAAUAACAGAAGGACGUUGGUCUC	66.2	434		
GGAUCGAGUGUGAGGAUAUGCUGGUCCUUGGAUCAGCAGAAGGCACAUGAGGAUCACCCAUGUGUUCCCGAUCC	43.6	626		
GGAUCGUAUGUCAGGAUAUACCACUGGAUACAGUGGUAGAAGGGACAUGAGGAUCACCCAUGUCUUAUCGAUCC	13.2	18.3		
GGAUGACAAAGUCAUCCAAUACGAACAUGAGGAUCACCCAUGUAGGAUAUGCUAGUCAAAGACUAGCAGAAGGACAUGUGCCUU	39.2	238		
